Results of several laboratories.
Lines come from different studies, so protocols differ.
Target: Serine/threonine-protein kinase TBK1 (TBK1, Homo sapiens, UniProt Q9UHD2)
Observed: enzyme activity
Action: inhibitor
Sequence (Q9UHD2 1-729, as in one of the studies): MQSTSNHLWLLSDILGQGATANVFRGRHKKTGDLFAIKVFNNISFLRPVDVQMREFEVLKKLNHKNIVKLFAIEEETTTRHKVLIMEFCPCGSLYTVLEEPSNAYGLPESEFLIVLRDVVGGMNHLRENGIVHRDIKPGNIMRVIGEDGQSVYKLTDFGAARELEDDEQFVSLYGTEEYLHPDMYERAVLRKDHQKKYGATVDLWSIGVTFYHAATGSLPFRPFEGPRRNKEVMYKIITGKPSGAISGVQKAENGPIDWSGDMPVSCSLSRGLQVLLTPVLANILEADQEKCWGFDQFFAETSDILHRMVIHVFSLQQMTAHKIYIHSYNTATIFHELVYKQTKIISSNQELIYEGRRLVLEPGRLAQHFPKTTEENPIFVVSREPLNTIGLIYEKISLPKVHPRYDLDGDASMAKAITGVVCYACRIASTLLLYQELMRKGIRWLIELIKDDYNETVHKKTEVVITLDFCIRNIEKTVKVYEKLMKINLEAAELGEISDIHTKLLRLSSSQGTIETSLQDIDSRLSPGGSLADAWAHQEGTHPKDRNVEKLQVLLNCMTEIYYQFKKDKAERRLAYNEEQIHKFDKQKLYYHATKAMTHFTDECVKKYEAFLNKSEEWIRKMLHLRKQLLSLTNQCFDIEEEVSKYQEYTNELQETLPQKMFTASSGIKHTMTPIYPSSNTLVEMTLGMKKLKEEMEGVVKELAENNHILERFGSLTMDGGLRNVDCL

Structure (SMILES) | method | tested at | remaining activity [%]
CCCOc1ccc(OC)c(F)c1C(=O)c1ccc(C(=O)N[C@@H]2CNC[C@H]2NC(=O)c2ccc3[nH]ncc3c2)cc1 |  | 10 µM | 82
CC(C)(C)c1nc2c(s1)c1nc(N)ncc1c1ccc(NS(=O)(=O)c3c(F)cccc3F)c(F)c12 | radiometric | 1 µM | 95
Cc1ccc(C(=O)Nc2ccc(CN3CCN(C)CC3)c(C(F)(F)F)c2)cc1C#Cc1cnc2cccnn12 |  | 23.5 nM | 95
NS(=O)(=O)c1ccc(CNc2nc(Nc3cccc(CN4CCOCC4)c3)ncc2Br)cc1 | radiometric | 1 µM | 4
Oc1cccc(-c2nc(N3CCOCC3)c3oc4ncccc4c3n2)c1 |  | 10 µM | 91
COc1cc(Nc2cnc(C#N)c(O[C@H](C)CN(C)C)n2)ncc1-c1cnn(C)c1 | radiometric | 10 µM | 55
Cc1nn(CC(F)(F)F)cc1Nc1nccc(NCc2ccc(S(N)(=O)=O)cc2)n1 | radiometric | 1 µM | 49
CCN(CC)c1ccc(C2=NNC(=O)CC2C)cc1[N+](=O)[O-] (stereo not drawn) |  | 10 µM | 104
Nc1nc(Nc2ccccc2)sc1C(=O)c1c(F)cccc1F |  | 10 µM | 92
Brc1cnc(Nc2cccc(CN3CCOCC3)c2)nc1NCCc1c[nH]cn1 | radiometric | 1 µM | 21
CC(C)(C)C(=O)c1sc(NC2CCCCC2)nc1N |  | 10 µM | 95
O=C(Nc1cnn(-c2csc(C(=O)NC3COC3)c2)c1)Nc1c(F)cccc1Cl |  | 5 µM | 98.8
